Test results from ChEMBL document CHEMBL1129672, “Ionophore properties of monensin derivatives studied on human erythrocytes by 23Na NMR and K+ and H+ potentiometry: relationship with antimicrobial and antimalarial activities” (J Med Chem, 1996).
Values after ≈ are worked out from the molar mass of the structure shown.

Assays:
[1] = tested on: Plasmodium falciparum; assay: In vitro inhibitory activity against Plasmodium falciparum; assay type: functional, organism-based
Summary of the method: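 Nigerian strain kept in human erythrocytes, 7% hematocrit, RPMI 1640 + 25 mM Hepes pH 7.4 + 10% AB+ serum, 37 °C, candle jar. Drugs from DMSO stocks (final solvent ≤0.25%), 1–2% hematocrit, 0.3–0.8% parasitemia, 48 h, then [3H]hypoxanthine 12–18 h. Filter-bound counts as % of drug-free control; IC50 from log dose plot, ≥2 experiments in triplicate.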

[2] = tested on: Bacillus cereus; assay: Minimum Inhibitory concentration against Bacillus cereus ATCC 14579; assay type: functional
Summary of the method: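 Broth dilution in Mueller-Hinton broth pH 7.4, 24 h incubation at 27 °C. Ionophores diluted in DMSO across 18 tubes, 100 ug/mL down to 1.56 ng/mL.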

SMILES	IC50 [1] [µg/mL]	MIC [2] [µg/mL]
C[C@@H]1C[C@H](C)[C@@H](C)O[C@@]1(O)COC(=O)Nc1ccc(Cl)cc1	0.00125 (≈ 0.00381 µM)	0.05 (≈ 0.153 µM)
Cc1ccc(S(=O)(=O)OC[C@]2(O)O[C@H](C)[C@@H](C)C[C@H]2C)cc1	0.00125 (≈ 0.00381 µM)	0.78 (≈ 2.37 µM)
C[C@@H]1C[C@H](C)[C@@H](C)O[C@@]1(O)COC(=O)c1cccs1	0.0027 (≈ 0.00949 µM)	0.02 (≈ 0.0703 µM)
C[C@@H]1C[C@H](C)[C@@H](C)OC1O (stereo partly specified)	0.0119 (≈ 0.0827 µM)	0.39 (≈ 2.7 µM)
C[C@@H]1C[C@H](C)[C@@H](C)O[C@@]12COC(c1ccccc1)O2 (stereo partly specified)	0.75 (≈ 2.86 µM)	6.25 (≈ 23.8 µM)
C[C@@H]1C[C@H](C)[C@@H](C)O[C@@]1(O)CO	0.00165 (≈ 0.00947 µM)	1.56 (≈ 8.95 µM)
C[C@@H]1C[C@H](C)[C@@H](C)O[C@@]12COC(=O)O2	0.00075 (≈ 0.00375 µM)	1.56 (≈ 7.79 µM)
C[C@H](C[C@H](C)[C@@H](C)O)[C@H](O)CO	5.25 (≈ 29.8 µM)	> 50
